Activity calls are given as the source filed them. The calls are words filed in the database; no cut-off is given here.
Columns and labels:
Rhizopus arrhizus [1] = assay: Antimicrobial activity against Rhizopus oryzae assessed as plasma membrane disruption-related ATP release at 32 ug/ml after 5 mins by Cell Titer-Glo luminescent assay; type: functional, organism-based
Procedure, shortened: (§1)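 Spores at 10^7 cells/ml in RPMI 1640 were germinated about 6 h at 37°C. Germlings were resuspended in RPMI with colistin at 8 or 32 μg/ml, or drug-free, and shaken at 37°C. Supernatants taken at 5, 30, 60 and 90 min were assayed for released ATP by CellTiter-Glo luminescence.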

Rhizopus arrhizus [2] = assay: Antimicrobial activity against Rhizopus oryzae isolate 6093 after 24 hrs in yeast nitrogen base complete medium by broth microdilution method; type: functional, organism-based
Procedure, shortened: (§2)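 Microdilution was done in yeast nitrogen base complete medium, with colistin serially diluted 128 to 0.12 μg/ml. Spores were harvested from YAG plates (48–72 h, 37°C), washed, filtered and counted, then added at 0.5 × 10^4 to 4 × 10^4 cells/ml. After 24 h at 37°C, MIC was taken visually as the lowest concentration with complete growth inhibition.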

Rhizopus arrhizus [3] = assay: Antimicrobial activity against Rhizopus oryzae isolate 5799 after 24 hrs in RMPI 1640 medium by broth microdilution method; type: functional, organism-based
Procedure, shortened: (§3)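 Colistin was serially diluted from 64 to 0.06 μg/ml in RPMI 1640 with glucamine and without bicarbonate. Fresh spores from 48–72 h YAG plates were added at 0.5 × 10^4 to 4 × 10^4 cells/ml. Plates were incubated 24 h at 37°C. MIC was read visually as the lowest concentration giving 100% growth inhibition.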

Rhizopus arrhizus [4] = assay: Antimicrobial activity against Rhizopus oryzae isolate 5799 after 24 hrs in yeast nitrogen base complete medium by broth microdilution method; type: functional, organism-based; procedure, shortened: as §2
Rhizopus = assay: Antimicrobial activity against […] isolate 6254 after 24 hrs in RMPI 1640 medium by broth microdilution method; type: functional, organism-based; procedure, shortened: as §3
Rhizopus arrhizus [5] = assay: Antimicrobial activity against Rhizopus oryzae assessed as reduction in hyphal viability at 8 ug/ml up to 6 hrs by XTT assay; type: functional, organism-based
Procedure, shortened: (§4)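 R. oryzae mycelia were shaken at 37°C in RPMI 1640 with colistin, amphotericin B or both; drug-free RPMI served as control. At 0, 2, 6 and 24 h, pellets received XTT (1 mg) plus menadione (0.17 mg) in 1 ml PBS for 1 h at 37°C, then OD405 was read. Viability is drug OD405 divided by control OD405; at least three experiments.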

Rhizopus arrhizus [6] = assay: Fungicidal activity against Rhizopus oryzae 5799 after 6 hrs by DiBAC staining; type: functional, organism-based
Procedure, shortened: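 Spores were grown to mycelia in RPMI 1640 plus 0.15% Junlon, shaken 18 h at 37°C. Mycelia were pelleted and exposed 6 h at 37°C with shaking to colistin (two levels), amphotericin B 2 μg/ml, or drug-free medium. They were washed in MOPS pH 7, stained with DiBAC 2 μg/ml for 1 h in the dark at ambient temperature, and imaged by fluorescence microscopy with an FITC filter.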

Rhizopus arrhizus [7] = assay: Antimicrobial activity against Rhizopus oryzae isolate 5496 after 24 hrs in RMPI 1640 medium by broth microdilution method; type: functional, organism-based; procedure, shortened: as §3
Rhizopus arrhizus [8] = assay: Antimicrobial activity against Rhizopus oryzae isolate 4549 after 24 hrs in yeast nitrogen base complete medium by broth microdilution method; type: functional, organism-based
Procedure, shortened: (§5)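 Broth microdilution in YNB complete medium with colistin at 128 to 0.12 μg/ml. Freshly collected spores were inoculated at 0.5 × 10^4 to 4 × 10^4 cells/ml and incubated 24 h at 37°C. MIC was read visually as the lowest concentration with complete (100%) growth inhibition.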

[9] = tested on: Cunninghamella bertholletiae; assay: Antimicrobial activity against Cunninghamella bertholletiae isolate 5633 after 24 hrs in yeast nitrogen base complete medium by broth microdilution method; type: functional, organism-based; procedure, shortened: as §5
Rhizopus arrhizus [10] = assay: Antimicrobial activity against Rhizopus oryzae assessed as vacuolar and plasma membrane damage at 32 ug/ml by FM4-64 staining; type: functional, organism-based
Procedure, shortened: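 Germlings at 5 × 10^6/ml were loaded with 5 μM FM4-64 in RPMI 1640 for 30 min at 30°C in the dark. After washing in PBS, they were exposed to colistin at the MIC and MFC, or drug-free RPMI, for 60 min at 37°C. Membranes were viewed by fluorescence microscopy with a rhodamine filter.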

Rhizopus arrhizus [11] = assay: Antimicrobial activity against Rhizopus oryzae isolate 3140 after 24 hrs in RMPI 1640 medium by broth microdilution method; type: functional, organism-based; procedure, shortened: as §3
Rhizopus arrhizus [12] = assay: Antimicrobial activity against Rhizopus oryzae isolate 3140 after 24 hrs in yeast nitrogen base complete medium by broth microdilution method; type: functional, organism-based; procedure, shortened: as §5
Rhizopus arrhizus [13] = assay: Antimicrobial activity against Rhizopus oryzae at 8 ug/disk after 24 hrs by disk diffusion method; type: functional, organism-based
Procedure, shortened: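 Paper disks loaded with 8, 16 or 32 μg colistin were placed on agar plates inoculated with 200 μl of a 10^6 cells/ml R. oryzae spore suspension. After 24 h at 37°C, the diameter of the inhibition zone was measured.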

Rhizopus microsporus = assay: Antimicrobial activity against Rhizopus microsporus isolate 6164 after 24 hrs in RMPI 1640 medium by broth microdilution method; type: functional; procedure, shortened: as §3
Mucor circinelloides [14] = assay: Antimicrobial activity against Mucor circinelloides isolate 4480 after 24 hrs in RMPI 1640 medium by broth microdilution method; type: functional, organism-based; procedure, shortened: as §3
Mucor circinelloides [15] = assay: Antimicrobial activity against Mucor circinelloides isolate 4480 after 24 hrs in yeast nitrogen base complete medium by broth microdilution method; type: functional, organism-based; procedure, shortened: as §5
Mucor circinelloides [16] = assay: Ratio of MFC to MIC for Mucor circinelloides isolate 4480 after 24 hrs in RMPI 1640 medium by broth microdilution method; type: functional, organism-based
Procedure, shortened: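 RPMI 1640 microdilution with colistin at 64 to 0.06 μg/ml and spores at 0.5 × 10^4 to 4 × 10^4 cells/ml, incubated 24 h at 37°C. MIC was read visually as 100% inhibition. For MFC, 20 μl from clear wells and from the last growth well were subcultured onto YAG. MFC was the lowest concentration giving fewer than three colonies at 24 h (≥99.9% killing). The line reports the MFC/MIC ratio.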

Mucor circinelloides [17] = assay: Antimicrobial activity against Mucor circinelloides isolate 4818 after 24 hrs in yeast nitrogen base complete medium by broth microdilution method; type: functional, organism-based; procedure, shortened: as §5
Rhizopus arrhizus [18] = assay: Antimicrobial activity against Rhizopus oryzae assessed as reduction in hyphal viability at 8 ug/ml after 24 hrs by XTT assay; type: functional, organism-based; procedure, shortened: as §4
Rhizopus arrhizus [19] = assay: Antimicrobial activity against Rhizopus oryzae assessed as cytoplasmic vacuolar swelling and bleb formation at 32 ug/ml by transmission electron microscopy; type: functional, organism-based
Rhizopus arrhizus [20] = assay: Antimicrobial activity against Rhizopus oryzae isolate 4153 after 24 hrs in yeast nitrogen base complete medium by broth microdilution method; type: functional, organism-based; procedure, shortened: as §5
[21] = tested on: Cunninghamella bertholletiae; assay: Antimicrobial activity against Cunninghamella bertholletiae isolate 6733 after 24 hrs in RMPI 1640 medium by broth microdilution method; type: functional, organism-based; procedure, shortened: as §3
Rhizopus arrhizus [22] = assay: Antimicrobial activity against Rhizopus oryzae assessed as plasma membrane disruption-related ATP release at 8 ug/ml after 5 mins by Cell Titer-Glo luminescent assay; type: functional, organism-based; procedure, shortened: as §1

- MIC (Rhizopus arrhizus [2]): 128 µg/mL
- MIC (Rhizopus arrhizus [3]): 8 µg/mL
- MIC (Rhizopus arrhizus [4]): 128 µg/mL
- MIC (Rhizopus): 16 µg/mL
- MIC (Rhizopus arrhizus [7]): 16 µg/mL
- MIC (Rhizopus arrhizus [8]): 128 µg/mL
- MIC [9]: 128 µg/mL
- MIC (Rhizopus arrhizus [11]): 16 µg/mL
- MIC (Rhizopus arrhizus [12]): 128 µg/mL
- MIC (Rhizopus microsporus): 32 µg/mL
- MIC (Mucor circinelloides [14]): 16 µg/mL
- MIC (Mucor circinelloides [15]): 128 µg/mL
- MIC (Mucor circinelloides [17]): 128 µg/mL
- MIC (Rhizopus arrhizus [20]): 128 µg/mL
- MIC [21]: 32 µg/mL
Sequence: COLISTIN
- Activity (Rhizopus arrhizus [1]): Active
- MFC (Rhizopus arrhizus [2]): > 128 µg/mL
- MFC (Rhizopus arrhizus [3]): 32 µg/mL
- MFC (Rhizopus arrhizus [4]): > 128 µg/mL
- MFC (Rhizopus): 32 µg/mL
- inhibition (Rhizopus arrhizus [5]): 45%
- Activity (Rhizopus arrhizus [6]): Dose-dependent effect
- MFC (Rhizopus arrhizus [7]): 32 µg/mL
- MFC (Rhizopus arrhizus [8]): > 128 µg/mL
- MFC [9]: > 128 µg/mL
- Activity (Rhizopus arrhizus [10]): Active
- MFC (Rhizopus arrhizus [11]): 32 µg/mL
- MFC (Rhizopus arrhizus [12]): > 128 µg/mL
- inhibition zone (IZ) (Rhizopus arrhizus [13]): 18 mm
- MFC (Rhizopus microsporus): 64 µg/mL
- MFC (Mucor circinelloides [14]): 32 µg/mL
- MFC (Mucor circinelloides [15]): > 128 µg/mL
- Ratio (Mucor circinelloides [16]): 2
- MFC (Mucor circinelloides [17]): > 128 µg/mL
- inhibition (Rhizopus arrhizus [18]): inactive
- Activity (Rhizopus arrhizus [19]): Active
- MFC (Rhizopus arrhizus [20]): > 128 µg/mL
- MFC [21]: 64 µg/mL
- Activity (Rhizopus arrhizus [22]): Active
